Converted amounts (≈) assume the structure as drawn. The source made the active and inactive calls. No cut-off for these calls is given here.
Legend:
Plasmodium falciparum = assay: Antimalarial activity against multidrug-resistant Plasmodium falciparum K1 in [3H]hypoxanthine incorporation microculture radioisotope assay; type: functional, organism-based
Method in brief: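 P. falciparum K1 maintained in culture by the Trager and Jensen method. Growth was measured in vitro by [3H]-hypoxanthine uptake in a microculture radioisotope format (Desjardins method). IC50 is the concentration giving 50% reduction in parasite growth. Artemisinin was the standard.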

[1] = system: Mycobacterium tuberculosis; assay: Antituberculosis activity against Mycobacterium tuberculosis H37Ra by microplate alamar blue assay; type: functional
KB = assay: Cytotoxicity against human KB cells; type: functional, cell-based
Method in brief: (§1)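 Tested on human epidermoid carcinoma (KB), breast cancer (BC1) and small cell lung cancer (NCI-H187) cell lines. Growth was read by a colorimetric method following Skehan and co-workers. Ellipticine was run as the reference substance.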

[2] = Cytotoxicity against human BC1 cells; type: functional, cell-based; method in brief: as §1
NCI-H187 = assay: Cytotoxicity against human NCI-H187 cells; type: functional, cell-based; method in brief: as §1

Row | SMILES | IC50 (Plasmodium falciparum) [µg/mL] | MIC [1] [µg/mL] | IC50 (KB) [µg/mL] | IC50 [2] [µg/mL] | IC50 (NCI-H187) [µg/mL] | Activity [1] | Activity (Plasmodium falciparum)
1 | CCCCC#CC#CC#CCCCCCCCC(=O)O | 5 (≈ 18.4 µM) | 6.25 (≈ 22.9 µM) | > 5 | 13 (≈ 47.7 µM) | > 5 | – | –
2 | C=C1CC[C@@H]2O[C@]2(C)CC[C@@H]2[C@@H]1CC2(C)C | 2.8 (≈ 12.7 µM) | – | > 5 | > 5 | 19.5 (≈ 88.5 µM) | inactive | –
3 | C/C1=C\CC/C(C)=C/CC(C)(C)/C=C/C1 [ALPHA-HUMULONE] | – | 6.25 (≈ 30.6 µM) | > 5 | > 5 | > 5 | – | inactive
4 | C[C@@H]1CC[C@H]2[C@@H](C)C(=O)O[C@@H]3O[C@@]4(C)CC[C@@H]1[C@]32OO4 [ARTEMISININ] | 0.001 (≈ 0.00354 µM) | – | – | – | – | – | –
5 | COc1ccc2c(c1)c(-c1c3c4c(cc5c(c4c4ccc(OC)cc14)OCO5)CCN3)c1c3c(cc4c(c32)OCO4)CCN1 [BIDEBILINE E] | 4.2 (≈ 7.18 µM) | 6.25 (≈ 10.7 µM) | – | – | – | – | –
6 | COc1cc2c(cc1O)[C@H](Cc1ccc(OC)c(OC)c1)N(C)CC2 [CODAMINE] | 4.2 (≈ 12.2 µM) | – | > 5 | > 5 | > 5 | inactive | –
7 | Cc1c2ccncc2c(C)c2c1[nH]c1ccccc12 [ELLIPTECINE] | – | – | 0.36 (≈ 1.46 µM) | 0.26 (≈ 1.06 µM) | 0.32 (≈ 1.3 µM) | – | –
8 | NNC(=O)c1ccncc1 [ISONIAZID] | – | 0.05 (≈ 0.365 µM) | – | – | – | – | –
9 | NC[C@H]1O[C@H](O[C@H]2[C@H](O)[C@@H](O[C@H]3O[C@H](CO)[C@@H](O)[C@H](N)[C@H]3O)[C@H](N)C[C@@H]2N)[C@H](O)[C@@H](O)[C@@H]1O.O=S(=O)(O)O [KANAMYCIN SULFATE] | – | 2.5 | – | – | – | – | –
10 | COc1ccc(C[C@H]2c3cc(OC)c(OC)cc3CCN2C)cc1O [LAUDANIDINE] | 7 (≈ 20.4 µM) | – | > 5 | > 5 | > 5 | inactive | –

— ChEMBL document CHEMBL1141291, “Bioactive constituents of the roots of Polyalthia cerasoides” (J Nat Prod, 2007)
